The results in this text go back to the array DNA melting data of Ke et al. (doi:10.1101/2024.01.08.574731).

The nature of data set [1]: folding enthalpy; higher = less favourable; fluorescence melt of hairpins on a sequencing array, two-state fit. The settings on record: sodium 0.088 M. A digest of the protocol:
(§1)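 Melting temperature and folding enthalpy were derived from bootstrapped two-state fits. The fitted temperatures were raised by 9.35 °C to agree with UV melts, and four replicates were combined by inverse variance. The underlying data were Cy3 fluorescence images of library hairpins, with annealed Cy3 and quencher oligos, on a sequenced MiSeq flow cell in 50 mM Na-HEPES pH 8.0, 25 mM NaCl, taken in 2.5 °C steps up to 60 °C, normalised to pre-quench Cy3 and to control constructs.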

Data set [2] in a line: melting temperature; fluorescence melt of hairpins on a sequencing array, two-state fit, raised by 9.35 °C to match UV melts. As to conditions: sodium 0.088 M. In a few lines:
as §1

As for GACTACGAAAGTAGGGTC ((((((....)))..))), the folding enthalpy in data set [1] was -16.5 kcal/mol. In data set [2], the Tm was 46.7 °C.

Take GACTACGAAAGTAGTGTC ((((((....)))..))): the folding enthalpy in data set [1] was -15.4 kcal/mol. The Tm in data set [2] turned out to be 50.4 °C.

As for GACTACGCGAAAGCGGTC (((..(((....)))))), the folding enthalpy in data set [1] was -15.1 kcal/mol. Besides, in data set [2], the Tm stood at 38 °C.

On to GACTACGGAAACGCAGTC ((((.((....)).)))), for which the folding enthalpy in data set [1] was -28.3 kcal/mol. Besides, the Tm in data set [2] was found to be 42.1 °C.

Turning to GACTAGAAATAGTC (((((....))))), in data set [1], the folding enthalpy is -15.7 kcal/mol. Also, the Tm in data set [2] came out at 37.6 °C.

As for GACTAGCGAAAGCTTGTC (((.(((....))).))), in data set [1], the folding enthalpy was -31.3 kcal/mol. The Tm in data set [2] worked out at 54.7 °C.

For the sequence GACTAGGGAAACCTAGCC (.(((((....))))).), the folding enthalpy in data set [1] was -19.7 kcal/mol. Further, the Tm in data set [2] came to 38.4 °C.

In the case of GACTATACGAAAGTAGTC (((..(((....)))))), in data set [1], the folding enthalpy is -24.4 kcal/mol. Moreover, in data set [2], the Tm is 34.1 °C.

On to GACTATGGAAACACAGTC ((((.((....)).)))), for which the folding enthalpy in data set [1] was -19.1 kcal/mol. For the same sequence, in data set [2], the Tm came out at 33 °C.

With GACTCAGGAAACTGAGTC (((((((....))))))), the folding enthalpy in data set [1] is -46 kcal/mol. The Tm in data set [2] was 60.8 °C.

On to GACTCCGAAAGGAAGTC ((((((....))).))), for which the folding enthalpy in data set [1] was -28.8 kcal/mol. The Tm in data set [2] was found to be 52.4 °C.

Consider GACTCCGAAAGGACCGTC ((((((....)))..))), for which the folding enthalpy in data set [1] was -13.8 kcal/mol. The Tm in data set [2] was 29.7 °C.

Consider GACTCCGAAAGGAGGTC ((((((....))).))), for which the folding enthalpy in data set [1] was -13.5 kcal/mol. Moreover, the Tm in data set [2] is 56.2 °C.

In the case of GACTCCGAAAGGATGGTC ((((((....)))..))), the folding enthalpy in data set [1] is -21.7 kcal/mol. Besides, in data set [2], the Tm was 39.4 °C.

On to GACTCCGAAAGGATTGTC ((((((....)))..))), for which the folding enthalpy in data set [1] is -16.3 kcal/mol. Further, the Tm in data set [2] amounted to 36.8 °C.

On to GACTCGCGAAAGCGGTC (((.(((....)))))), for which, in data set [1], the folding enthalpy was -14.3 kcal/mol. For the same sequence, the Tm in data set [2] amounted to 51.8 °C.

As to GACTCGGGAAACTGAGTC (((((.(....).))))), the folding enthalpy in data set [1] is -37.2 kcal/mol. Moreover, in data set [2], the Tm stood at 52.7 °C.

Turning to GACTGAGGAAACTCAGTC (((((((....))))))), the folding enthalpy in data set [1] was -34.8 kcal/mol. Besides, in data set [2], the Tm came to 61.5 °C.

On to GACTGAGGAAACTTGGTC (((..((....))..))), for which the folding enthalpy in data set [1] is -15.7 kcal/mol. Moreover, in data set [2], the Tm amounted to 32.7 °C.

With GACTGCCCGAAAGGGGTC (((..(((....)))))), in data set [1], the folding enthalpy was -9.57 kcal/mol. Also, the Tm in data set [2] stood at 35.6 °C.

Take GACTGCGAAAGCAAAGTC ((((((....)))..))): the folding enthalpy in data set [1] is -21.7 kcal/mol. Besides, the Tm in data set [2] turned out to be 47 °C.

Consider GACTGCGAAAGCAATGTC ((((((....)))..))), for which the folding enthalpy in data set [1] is -14.9 kcal/mol. The Tm in data set [2] amounted to 44.3 °C.

As for GACTGCGAAAGCAGAGTC ((((((....)))..))), the folding enthalpy in data set [1] was -11.8 kcal/mol. For the same sequence, the Tm in data set [2] is 45.1 °C.

GACTGCGAAAGCAGCGTC ((((((....)))..))): the folding enthalpy in data set [1] was -10.3 kcal/mol. Further, the Tm in data set [2] was found to be 50.7 °C.

With GACTGCGAAAGCATAGTC ((((((....)))..))), the folding enthalpy in data set [1] is -19.4 kcal/mol. For the same sequence, the Tm in data set [2] came to 46.9 °C.

On to GACTGCGAAAGCATCGTC ((((((....)))..))), for which the folding enthalpy in data set [1] is -12.2 kcal/mol. In data set [2], the Tm was 47.1 °C.

For the sequence GACTGCGAAAGCATGGTC ((((((....)))..))), in data set [1], the folding enthalpy is -14.9 kcal/mol. Also, the Tm in data set [2] stood at 42.7 °C.

As for GACTGCGCGAAAGCGGTC (((..(((....)))))), the folding enthalpy in data set [1] was -11.3 kcal/mol. The Tm in data set [2] is 48 °C.

As to GACTGGAAACAGTC (((((....))))), in data set [1], the folding enthalpy was -35.1 kcal/mol. Moreover, in data set [2], the Tm amounted to 51.7 °C.

Consider GACTGGCCGAAAGGCGTC (((..(((....)))))), for which, in data set [1], the folding enthalpy was -11.8 kcal/mol. In data set [2], the Tm is 50.8 °C.

For GACTGGCGAAAGCCTGTC (((.(((....))).))), the folding enthalpy in data set [1] is -21.6 kcal/mol. The Tm in data set [2] was 68.9 °C.

As for GACTGTGCGAAAGCAGTC (((..(((....)))))), the folding enthalpy in data set [1] is -18 kcal/mol. For the same sequence, the Tm in data set [2] came to 45.1 °C.

Regarding GACTGTGGAAACGCAGTC (((((.(....).))))), in data set [1], the folding enthalpy was -31.7 kcal/mol. Besides, in data set [2], the Tm came out at 51.9 °C.

Consider GACTTCCGAAAGGAGGTC (((.(((....))).))), for which the folding enthalpy in data set [1] is -36.6 kcal/mol. For the same sequence, the Tm in data set [2] was found to be 54.8 °C.

GACTTGCCGAAAGGCGTC (((..(((....)))))): the folding enthalpy in data set [1] was -11.6 kcal/mol. In addition, the Tm in data set [2] is 36.4 °C.

Regarding GACTTGGGAAACCAAATC ((.((((....)))).)), the folding enthalpy in data set [1] was -14 kcal/mol. Also, the Tm in data set [2] turned out to be 28 °C.
